Assay results: ChEMBL document CHEMBL1128352, “Substituted (1,2-diarylethyl)amide acyl-CoA:cholesterol acyltransferase inhibitors: effect of polar groups on in vitro and in vivo activity” (J Med Chem, 1995)

Key:
[1] = target: T1, Sterol O-acyltransferase 1 (Rattus norvegicus, UniProt O70536); experiment: In vitro inhibition of acyl coenzyme A:cholesterol acyltransferase 1, rat liver microsomal assay
T1 sequence (O70536 whole entry): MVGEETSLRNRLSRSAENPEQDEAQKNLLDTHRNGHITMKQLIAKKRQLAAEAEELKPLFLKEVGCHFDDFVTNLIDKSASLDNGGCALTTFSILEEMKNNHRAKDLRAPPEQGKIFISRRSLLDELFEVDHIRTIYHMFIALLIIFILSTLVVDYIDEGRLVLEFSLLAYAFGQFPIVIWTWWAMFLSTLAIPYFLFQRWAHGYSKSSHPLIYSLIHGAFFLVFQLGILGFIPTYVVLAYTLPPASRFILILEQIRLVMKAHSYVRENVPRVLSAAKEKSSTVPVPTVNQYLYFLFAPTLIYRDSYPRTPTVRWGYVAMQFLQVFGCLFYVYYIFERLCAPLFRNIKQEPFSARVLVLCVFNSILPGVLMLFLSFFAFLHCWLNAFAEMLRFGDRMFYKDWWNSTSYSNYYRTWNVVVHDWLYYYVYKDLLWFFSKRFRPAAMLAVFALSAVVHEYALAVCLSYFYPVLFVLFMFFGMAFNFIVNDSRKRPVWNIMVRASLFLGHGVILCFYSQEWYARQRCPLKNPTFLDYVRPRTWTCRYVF
How it was run: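 Compound added from DMSO stock and preincubated 15 min at 37 °C. [³H]oleoyl-CoA (10 µM final, 1 µCi) then added for 15 min at 37 °C. Cholesteryl [³H]oleate separated by silica TLC and counted by liquid scintillation.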

[2] = target: T2, Sterol O-acyltransferase 1 (Rattus norvegicus) (UniProt O70536); experiment: In vitro ability of compound to inhibit Acyl coenzyme A:cholesterol acyltransferase 1 using rat liver microsomal assay; settings: concentration not given here
T2 sequence (whole entry): T1 sequence (O70536 whole entry)
How it was run: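 Rat liver microsomes (12.5 µg protein) in 0.1 M potassium phosphate with 2 mM DTT, pH 7.4, and 90 µM fatty-acid-free BSA. Compound added from DMSO stock and preincubated 15 min at 37 °C. [³H]oleoyl-CoA (10 µM final, 1 µCi) then added for 15 min at 37 °C. Cholesteryl [³H]oleate separated by silica TLC and counted by liquid scintillation.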

Cricetinae gen. sp. [3] = experiment: In vivo effect on cholesteryl esters level of cholesterol-fed hamsters at a dose of 50 mg/kg per oral; assay type: functional
How it was run: (§1)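 Male golden Syrian hamsters (100–125 g) were fed a high-cholesterol diet for 7 days. Compound was given by oral gavage in 0.2 mL corn oil/day. Liver lipids were Folch-extracted and hepatic cholesteryl ester measured by HPLC. Results are given as percent change versus cholesterol-fed controls dosed with vehicle alone.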

Cricetinae gen. sp. [4] = experiment: In vivo effect on serum cholesterol level of cholesterol-fed hamsters at a dose of 50 mg/kg per oral; assay type: functional
Cricetinae gen. sp. [5] = experiment: In vivo effect on cholesteryl esters in cholesterol-fed hamsters at a dose of 50(mpk); assay type: functional; how it was run: as §1
Cricetinae gen. sp. [6] = experiment: In vivo effect on serum cholesterol level of cholesterol-fed hamsters at a dose of 50(mpk); assay type: functional
Cricetinae gen. sp. [7] = experiment: In vivo dose effecting the cholesteryl esters in cholesterol-fed hamsters at a dose of 50(mpk); assay type: functional
Cricetinae gen. sp. [8] = experiment: In vivo effect on serum cholesterol level of cholesterol-fed hamsters at a dose of 100(mpk); assay type: functional
Cricetinae gen. sp. [9] = experiment: In vivo effect on cholesteryl esters in cholesterol-fed hamsters at a dose of 100(mpk); assay type: functional; how it was run: as §1

Structure (SMILES)	IC50 [1]	Change (Cricetinae gen. sp. [3])	Change (Cricetinae gen. sp. [4])	further results
O=C(NC(Cc1ccc(O)cc1)c1ccc(O)cc1)C(c1ccccc1)c1ccccc1 (configuration not stated)	–	-40%	-20%	inhibition [2]: 97%
C[Si](C)(C)CCOCn1ccnc1C(Cc1ccccc1)NC(=O)C(c1ccccc1)c1ccccc1 (configuration not stated)	> 10 µM	–	–	–
COC(=O)c1ccc(CC(NC(=O)C(c2ccccc2)c2ccccc2)c2ccccc2)cc1 (configuration not stated)	> 10 µM	–	–	–
COc1ccc(CC(NC(=O)C(c2ccccc2)c2ccccc2)c2ccc(OC)cc2)cc1 (configuration not stated)	> 10 µM	-32%	0%	–
O=C(NC(Cc1ncc[nH]1)c1ccccc1)C(c1ccccc1)c1ccccc1 (configuration not stated)	> 10 µM	–	–	–
Nc1ccc(CC(NC(=O)C(c2ccccc2)c2ccccc2)c2ccccc2)cc1 (racemic)	–	–	–	Change (Cricetinae gen. sp. [5]): -60%; Change (Cricetinae gen. sp. [6]): -13%; ED50 (Cricetinae gen. sp. [7]): 21 mg/kg
Nc1ccc(CC(NC(=O)C(c2ccccc2)c2ccccc2)c2ccccc2)cc1 (stereo in doubt; (+)-5)	–	0%	–	–
CCCCCCCCCC[Si](C)(C)CCC(=O)NC(Cc1ccc(C)cc1)c1ccccc1 (configuration not stated)	0.3 µM	–	–	Change (Cricetinae gen. sp. [8]): -5%; Change (Cricetinae gen. sp. [9]): 0%
CCCCCCCCCCC(C)(C)C(=O)Nc1c(OC)cc(OC)cc1OC [CL-976]	–	–	–	Change (Cricetinae gen. sp. [5]): -67%; Change (Cricetinae gen. sp. [6]): -10%; ED50 (Cricetinae gen. sp. [7]): 20 mg/kg
CCCCCCCN(Cc1ccc(CC(C)(C)C)cc1)C(=O)Nc1ccc(F)cc1F [CL-277082]	–	–	–	Change (Cricetinae gen. sp. [5]): -85%; Change (Cricetinae gen. sp. [6]): -29%; ED50 (Cricetinae gen. sp. [7]): 15 mg/kg
CCCCCCCC/C=C\CCCCCCCC(=O)NC(Cc1ccccc1)c1ccccc1 (configuration not stated)	–	–	–	Change (Cricetinae gen. sp. [8]): -4%; Change (Cricetinae gen. sp. [9]): -23%
O=C(NC(Cc1ccccc1)c1ncc[nH]1)C(c1ccccc1)c1ccccc1 (configuration not stated)	> 10 µM	–	–	–
O=C(NC(Cc1ccccc1)c1cc[n+]([O-])cc1)C(c1ccccc1)c1ccccc1 (configuration not stated)	> 10 µM	-28%	0%	–
Nc1ccc(CC(NC(=O)C(c2ccccc2)c2ccccc2)c2ccccc2)cc1 (single isomer, unassigned; (-))	–	-81%	0%	–
O=C(NC(Cc1ccccc1)c1cccc(O)c1)C(c1ccccc1)c1ccccc1 (configuration not stated)	–	-19%	-17%	inhibition [2]: 88%

Now from value to compound, other results behind:

IC50 [1]	Structure (SMILES)	Change (Cricetinae gen. sp. [3])	Change (Cricetinae gen. sp. [4])	further results
> 10 µM	O=C(O)c1ccc(CC(NC(=O)C(c2ccccc2)c2ccccc2)c2ccccc2)cc1 (configuration not stated)	–	–	–
1.5 µM	COc1cccc(C(Cc2ccccc2)NC(=O)C(c2ccccc2)c2ccccc2)c1 (configuration not stated)	0%	0%	–
5 µM	Nc1cccc(CC(NC(=O)C(c2ccccc2)c2ccccc2)c2ccccc2)c1 (configuration not stated)	-31%	-15%	–
0.36 µM	CS(=O)(=O)Nc1ccc(CC(NC(=O)C(c2ccccc2)c2ccccc2)c2ccccc2)cc1 (configuration not stated)	-32%	-17%	–
3.5 µM	O=C(NC(Cn1ccnc1)c1ccccc1)C(c1ccccc1)c1ccccc1 (configuration not stated)	0%	0%	–
2.4 µM	COc1ccc(CC(NC(=O)C(c2ccccc2)c2ccccc2)c2cccc(OC)c2)cc1 (configuration not stated)	0%	-20%	–
1.5 µM	COc1ccc(C(Cc2ccccc2)NC(=O)C(c2ccccc2)c2ccccc2)cc1 (configuration not stated)	-69%	-14%	–
1.6 µM	COc1ccc(CC(NC(=O)C(c2ccccc2)c2ccccc2)c2ccccc2)cc1 (configuration not stated)	-65%	-14%	–
0.8 µM	O=C(NC(Cc1ccc(O)cc1)c1ccccc1)C(c1ccccc1)c1ccccc1 (configuration not stated)	0%	0%	–
2.8 µM	Nc1ccc(C(Cc2ccccc2)NC(=O)C(c2ccccc2)c2ccccc2)cc1 (configuration not stated)	-24%	0%	–
0.5 µM	COc1ccc(CC(NC(=O)C(c2ccccc2)c2ccccc2)c2ccccc2)cc1OC (configuration not stated)	-26%	-21%	–
0.36 µM	CCCCCCCC/C=C\CCCCCCC(C)(C)C(=O)NC(Cc1ccc(N)cc1)c1ccccc1 (configuration not stated)	–	–	Change (Cricetinae gen. sp. [8]): -24%; Change (Cricetinae gen. sp. [9]): -54%
5 µM	CCCCCCCn1ccnc1CC(NC(=O)C(c1ccccc1)c1ccccc1)c1ccccc1 (configuration not stated)	0%	0%	–
1.8 µM	COc1ccccc1C(Cc1ccccc1)NC(=O)C(c1ccccc1)c1ccccc1 (configuration not stated)	-51%	0%	–
0.35 µM	CC(=O)Nc1ccc(CC(NC(=O)C(c2ccccc2)c2ccccc2)c2ccccc2)cc1 (configuration not stated)	0%	-12%	–
5 µM	C[Si](C)(C)CCOCn1ccnc1CC(NC(=O)C(c1ccccc1)c1ccccc1)c1ccccc1 (configuration not stated)	-24%	0%	–
4 µM	O=C(NC(Cc1ccccc1)c1cccnc1)C(c1ccccc1)c1ccccc1 (configuration not stated)	0%	-9%	–
1.8 µM	O=C(NC(Cc1ccncc1)c1ccccc1)C(c1ccccc1)c1ccccc1 (configuration not stated)	-52%	-10%	–
1 µM	O=C(NC(Cc1ccccc1)c1ccc(O)cc1)C(c1ccccc1)c1ccccc1 (configuration not stated)	-69%	-14%	–
2.3 µM	O=C(NC(Cc1ccccc1)c1ccncc1)C(c1ccccc1)c1ccccc1 (configuration not stated)	-29%	-13%	–
0.46 µM	O=C(NC(Cc1ccccc1)c1ccccc1)C(c1ccccc1)c1ccccc1 (configuration not stated)	–	–	Change (Cricetinae gen. sp. [5]): -15%; Change (Cricetinae gen. sp. [6]): 0%
10 µM	O=C(O)c1ccc(C(Cc2ccccc2)NC(=O)C(c2ccccc2)c2ccccc2)cc1 (configuration not stated)	0%	0%	–
